Values after ≈ are worked out from the molar mass of the structure shown. Active and inactive are the calls of the source. The calls are words filed in the database; no cut-off is given here.
Experiments:
[1] = Inhibition of DNA gyrase assessed as pBR322 DNA relaxation at 1 uM
Outline: (§1)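 Relaxation without ATP: gyrase (60 nM) with supercoiled pBR322 DNA (6 nM) and drug at […] for 1 h at 37 °C; relaxation judged by gel. Ciprofloxacin, novobiocin and nalidixic acid comparators.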

[2] = Inhibition of DNA gyrase assessed as pBR322 DNA relaxation at 5 uM; outline: as §1
Salmonella typhimurium [3] = assay: Antimicrobial activity against Salmonella Typhimurium at 10 ug after 24 hrs by disk diffusion method; type: functional, Salmonella enterica subsp. enterica serovar Typhimurium; conditions: Salmonella enterica, read-out: IZ
Outline: (§2)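 Inoculum made in 0.85% saline against McFarland standard, swabbed evenly onto nutrient agar; sterile filter-paper discs set equidistant and loaded with equal volumes of drug at varying amounts; zone of inhibition measured after 24 h at 37 °C; ciprofloxacin reference.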

Klebsiella pneumoniae [4] = assay: Antimicrobial activity against Klebsiella pneumoniae at 15 ug after 24 hrs by disk diffusion method; type: functional; conditions: read-out: IZ; outline: as §2
Staphylococcus aureus [5] = assay: Antimicrobial activity against Staphylococcus aureus at 15 ug after 24 hrs by disk diffusion method; type: functional; conditions: read-out: IZ; outline: as §2
Escherichia coli [6] = assay: Antimicrobial activity against Escherichia coli at 25 ug after 24 hrs by disk diffusion method; type: functional; conditions: read-out: IZ; outline: as §2
Bacillus subtilis [7] = assay: Antimicrobial activity against Bacillus subtilis at 25 ug after 24 hrs by disk diffusion method; type: functional; conditions: read-out: IZ; outline: as §2
Salmonella typhimurium [8] = assay: Antimicrobial activity against Salmonella Typhimurium at 25 ug after 24 hrs by disk diffusion method; type: functional, Salmonella enterica subsp. enterica serovar Typhimurium; conditions: Salmonella enterica, read-out: IZ; outline: as §2
Pseudomonas aeruginosa [9] = assay: Antimicrobial activity against Pseudomonas aeruginosa at 15 ug after 24 hrs by disk diffusion method; type: functional; conditions: read-out: IZ; outline: as §2
Klebsiella pneumoniae [10] = assay: Antimicrobial activity against Klebsiella pneumoniae at 20 ug after 24 hrs by disk diffusion method; type: functional; conditions: read-out: IZ; outline: as §2
[11] = Inhibition of DNA gyrase assessed as pBR322 DNA relaxation at 2.5 uM
Outline: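 Gyrase (60 nM) was incubated with supercoiled pBR322 DNA (6 nM) and increasing compound concentrations (0, 0.1, 0.25, 0.5, 2.5) without ATP for 1 h at 37 °C. Relaxation of the supercoiled DNA was evaluated.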

Salmonella typhimurium [12] = assay: Antimicrobial activity against Salmonella Typhimurium at 15 ug after 24 hrs by disk diffusion method; type: functional, Salmonella enterica subsp. enterica serovar Typhimurium; conditions: Salmonella enterica, read-out: IZ; outline: as §2
Bacillus subtilis [13] = assay: Antimicrobial activity against Bacillus subtilis by broth microdilution assay; type: functional
Outline: (§3)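 Broth microdilution per NCCLS 1997 in 96-well plate; final inoculum 10^5 cfu/mL; incubated 35.7 °C in air 18–20 h; MIC read as lowest concentration with no visible growth.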

Bacillus subtilis [14] = assay: Antimicrobial activity against Bacillus subtilis at 15 ug after 24 hrs by disk diffusion method; type: functional; conditions: read-out: IZ; outline: as §2
Klebsiella pneumoniae [15] = assay: Antimicrobial activity against Klebsiella pneumoniae at 25 ug after 24 hrs by disk diffusion method; type: functional; conditions: read-out: IZ; outline: as §2
Escherichia coli [16] = assay: Antimicrobial activity against Escherichia coli at 5 ug after 24 hrs by disk diffusion method; type: functional; conditions: read-out: IZ; outline: as §2
Pseudomonas aeruginosa [17] = assay: Antimicrobial activity against Pseudomonas aeruginosa at 10 ug after 24 hrs by disk diffusion method; type: functional; conditions: read-out: IZ; outline: as §2
Pseudomonas aeruginosa [18] = assay: Antimicrobial activity against Pseudomonas aeruginosa at 5 ug after 24 hrs by disk diffusion method; type: functional; conditions: read-out: IZ; outline: as §2
Salmonella typhi = assay: Antimicrobial activity against Salmonella typhi by broth microdilution assay; type: functional, Salmonella enterica subsp. enterica serovar Typhi; conditions: Salmonella enterica
Outline: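 Broth microdilution in 96-well plates following the NCCLS 1997 protocol. Final inoculum was 10^5 cfu/mL, with a control organism run alongside. Plates were incubated at 35.7 °C in air for 18–20 h. MIC is the lowest concentration with no visible growth.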

Klebsiella pneumoniae [19] = assay: Antimicrobial activity against Klebsiella pneumoniae at 5 ug after 24 hrs by disk diffusion method; type: functional; conditions: read-out: IZ; outline: as §2
Staphylococcus aureus [20] = assay: Antimicrobial activity against Staphylococcus aureus by broth microdilution assay; type: functional; outline: as §3
Staphylococcus aureus [21] = assay: Antimicrobial activity against Staphylococcus aureus at 25 ug after 24 hrs by disk diffusion method; type: functional; conditions: read-out: IZ; outline: as §2
Staphylococcus aureus [22] = assay: Antimicrobial activity against Staphylococcus aureus at 20 ug after 24 hrs by disk diffusion method; type: functional; conditions: read-out: IZ; outline: as §2
Bacillus subtilis [23] = assay: Antimicrobial activity against Bacillus subtilis at 10 ug after 24 hrs by disk diffusion method; type: functional; conditions: read-out: IZ; outline: as §2
Bacillus subtilis [24] = assay: Antimicrobial activity against Bacillus subtilis at 20 ug after 24 hrs by disk diffusion method; type: functional; conditions: read-out: IZ; outline: as §2
Staphylococcus aureus [25] = assay: Antimicrobial activity against Staphylococcus aureus at 5 ug after 24 hrs by disk diffusion method; type: functional; conditions: read-out: IZ; outline: as §2
Pseudomonas aeruginosa [26] = assay: Antimicrobial activity against Pseudomonas aeruginosa at 25 ug after 24 hrs by disk diffusion method; type: functional; conditions: read-out: IZ; outline: as §2
Escherichia coli [27] = assay: Antimicrobial activity against Escherichia coli by broth microdilution assay; type: functional; outline: as §3
Salmonella typhimurium [28] = assay: Antimicrobial activity against Salmonella Typhimurium at 20 ug after 24 hrs by disk diffusion method; type: functional, Salmonella enterica subsp. enterica serovar Typhimurium; conditions: Salmonella enterica, read-out: IZ; outline: as §2
Pseudomonas aeruginosa [29] = assay: Antimicrobial activity against Pseudomonas aeruginosa by broth microdilution assay; type: functional; outline: as §3
Staphylococcus aureus [30] = assay: Antimicrobial activity against Staphylococcus aureus at 10 ug after 24 hrs by disk diffusion method; type: functional; conditions: read-out: IZ; outline: as §2
Klebsiella pneumoniae [31] = assay: Antimicrobial activity against Klebsiella pneumoniae at 10 ug after 24 hrs by disk diffusion method; type: functional; conditions: read-out: IZ; outline: as §2
Salmonella typhimurium [32] = assay: Antimicrobial activity against Salmonella Typhimurium at 5 ug after 24 hrs by disk diffusion method; type: functional, Salmonella enterica subsp. enterica serovar Typhimurium; conditions: Salmonella enterica, read-out: IZ; outline: as §2
Pseudomonas aeruginosa [33] = assay: Antimicrobial activity against Pseudomonas aeruginosa at 20 ug after 24 hrs by disk diffusion method; type: functional; conditions: read-out: IZ; outline: as §2
Klebsiella pneumoniae [34] = assay: Antimicrobial activity against Klebsiella pneumoniae by broth microdilution assay; type: functional; outline: as §3
Escherichia coli [35] = assay: Antimicrobial activity against Escherichia coli at 20 ug after 24 hrs by disk diffusion method; type: functional; conditions: read-out: IZ; outline: as §2
[36] = Inhibition of DNA gyrase assessed as conversion of relaxed pBR322 to supercoiled form
Outline: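 Supercoiling in 15 µL reactions: gyrase assay buffer, 150 ng relaxed pBR322, 2–3 µL purified DNA gyrase, 3 h at 37 °C (E. coli); stopped with 50% glycerol/0.25% bromophenol blue; 1% agarose in 1× TBE pH 8.3, 90 V 3 h; ethidium bromide stain; supercoiled band brightness by densitometry. Ciprofloxacin comparator.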

Escherichia coli [37] = assay: Antimicrobial activity against Escherichia coli at 15 ug after 24 hrs by disk diffusion method; type: functional; conditions: read-out: IZ; outline: as §2
Escherichia coli [38] = assay: Antimicrobial activity against Escherichia coli at 10 ug after 24 hrs by disk diffusion method; type: functional; conditions: read-out: IZ; outline: as §2

Structure (SMILES): CO[C@@H]1[C@@H](OC(N)=O)[C@@H](O)[C@H](Oc2ccc3c(O)c(NC(=O)c4ccc(O)c(CC=C(C)C)c4)c(=O)oc3c2C)OC1(C)C
- Activity [1]: Active
- Activity [2]: inactive

Structure (SMILES): c1ccc(C2c3ccccc3N[C@H]3c4cccn4C[C@@H]23)cc1 (some centres not stated)
- zone of inhibition at 10 µg/disc (Salmonella typhimurium [3]): 16 mm
- zone of inhibition at 15 µg/disc (Klebsiella pneumoniae [4]): 30 mm
- zone of inhibition at 15 µg/disc (Staphylococcus aureus [5]): 13 mm
- zone of inhibition at 25 µg/disc (Escherichia coli [6]): 23 mm
- zone of inhibition at 25 µg/disc (Bacillus subtilis [7]): 9 mm
- zone of inhibition at 25 µg/disc (Salmonella typhimurium [8]): 24 mm
- zone of inhibition at 15 µg/disc (Pseudomonas aeruginosa [9]): 17 mm
- zone of inhibition at 20 µg/disc (Klebsiella pneumoniae [10]): 34 mm
- Activity [11]: Active
- zone of inhibition at 15 µg/disc (Salmonella typhimurium [12]): 18 mm
- MIC50 (Bacillus subtilis [13]): 2.5 µg/mL (≈ 8.73 µM)
- MIC90 (Bacillus subtilis [13]): 5 µg/mL (≈ 17.5 µM)
- zone of inhibition at 15 µg/disc (Bacillus subtilis [14]): 6 mm
- zone of inhibition at 25 µg/disc (Klebsiella pneumoniae [15]): 36 mm
- zone of inhibition at 5 µg/disc (Escherichia coli [16]): 10 mm
- zone of inhibition at 10 µg/disc (Pseudomonas aeruginosa [17]): 16 mm
- zone of inhibition at 5 µg/disc (Pseudomonas aeruginosa [18]): 10 mm
- MIC50 (Salmonella typhi): 1.64 µg/mL (≈ 5.73 µM)
- MIC90 (Salmonella typhi): 2.5 µg/mL (≈ 8.73 µM)
- zone of inhibition at 5 µg/disc (Klebsiella pneumoniae [19]): 20 mm
- MIC50 (Staphylococcus aureus [20]): 64 µg/mL (≈ 223 µM)
- MIC90 (Staphylococcus aureus [20]): 128 µg/mL (≈ 447 µM)
- zone of inhibition at 25 µg/disc (Staphylococcus aureus [21]): 17 mm
- zone of inhibition at 20 µg/disc (Staphylococcus aureus [22]): 14 mm
- zone of inhibition at 10 µg/disc (Bacillus subtilis [23]): 7 mm
- zone of inhibition at 20 µg/disc (Bacillus subtilis [24]): 7 mm
- zone of inhibition at 5 µg/disc (Staphylococcus aureus [25]): 9 mm
- zone of inhibition at 25 µg/disc (Pseudomonas aeruginosa [26]): 24 mm
- MIC50 (Escherichia coli [27]): 2 µg/mL (≈ 6.98 µM)
- MIC90 (Escherichia coli [27]): 4 µg/mL (≈ 14 µM)
- zone of inhibition at 20 µg/disc (Salmonella typhimurium [28]): 22 mm
- MIC50 (Pseudomonas aeruginosa [29]): 0.5 µg/mL (≈ 1.75 µM)
- MIC90 (Pseudomonas aeruginosa [29]): 32 µg/mL (≈ 112 µM)
- zone of inhibition at 10 µg/disc (Staphylococcus aureus [30]): 12 mm
- zone of inhibition at 10 µg/disc (Klebsiella pneumoniae [31]): 26 mm
- zone of inhibition at 5 µg/disc (Salmonella typhimurium [32]): 10 mm
- zone of inhibition at 20 µg/disc (Pseudomonas aeruginosa [33]): 22 mm
- MIC50 (Klebsiella pneumoniae [34]): 2 µg/mL (≈ 6.98 µM)
- MIC90 (Klebsiella pneumoniae [34]): 32 µg/mL (≈ 112 µM)
- zone of inhibition at 20 µg/disc (Escherichia coli [35]): 20 mm
- Activity [36]: Active
- zone of inhibition at 15 µg/disc (Escherichia coli [37]): 18 mm
- zone of inhibition at 10 µg/disc (Escherichia coli [38]): 16 mm

Structure (SMILES): CCn1cc(C(=O)O)c(=O)c2ccc(C)nc21
- Activity [11]: Active
- Activity [36]: Active

Reference: ChEMBL document CHEMBL1140876, “Synthesis and antibacterial property of quinolines with potent DNA gyrase activity” (2009)
